Source: PubChem BioAssay
The source made the active and inactive calls.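 How the source made its calls, unless noted: active means compounds giving at least 50% inhibition in the cell-based MKP-3 phosphatase rescue imaging test; inactive means the rest.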

Experiments:
[1] = inhibitors of TNFa-induced NFkB p65 translocation, primary screen, imaging, HUVEC, MLSMR starter and 10KST1 sets (AID 438;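 active means inhibition above 20% together with a positive visual image hit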;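 further: compound added about 3h40 before a 20 min TNFalpha stimulation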;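 on inhibition: signal is the nuclear over cytoplasmic p65 intensity ratio per well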); details: HUVEC TNFa-induced p65 nuclear translocation; cell count: measured here: nuclei count (cytotoxicity indicator), at 2.08 µM; inhibition: at 2 µM, stronger effect = higher value, 0% TNFa-plus-vehicle, 100% no-TNFa wells
[2] = inhibitors of E-selectin induction by TNFa, primary screen, imaging, HUVEC, immunofluorescence, MLSMR starter and 10KST1 sets (AID 487;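 active means visually confirmed hit in the image check and inhibition above 20%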;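 on inhibition: signal is fraction of cell area covered by stained E-selectin grains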;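 on nuclei count: 100% = median nuclei count of all wells on the same plate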); details: HUVEC TNFalpha-induced E-selectin immunofluorescence imaging, at 2 µM; inhibition: stronger effect = higher value; nuclei count: measured here: cell number, toxicity
[3] = DUSP6 inhibitors restoring Erk phosphorylation by chemical complementation, primary imaging in DUSP6-transfected HeLa (AID 609); details: HeLa MKP-3 transfected, phospho-Erk imaging KS statistic, at 10 µM, cells stimulated with TPA for 15 min;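 on inhibition: phospho-Erk level distribution per well compared with pooled transfected vehicle control wells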
[4] = target: Dual specificity protein phosphatase 6 (Homo sapiens) (UniProt Q16828); assay: as above; details: HeLa MKP-3 transfected, phospho-Erk imaging KS statistic; at 10 µM; stronger effect = higher value; cells stimulated with TPA for 15 min
Chain of Dual specificity protein phosphatase 6 (Homo sapiens) (Q16828 whole entry, looked up): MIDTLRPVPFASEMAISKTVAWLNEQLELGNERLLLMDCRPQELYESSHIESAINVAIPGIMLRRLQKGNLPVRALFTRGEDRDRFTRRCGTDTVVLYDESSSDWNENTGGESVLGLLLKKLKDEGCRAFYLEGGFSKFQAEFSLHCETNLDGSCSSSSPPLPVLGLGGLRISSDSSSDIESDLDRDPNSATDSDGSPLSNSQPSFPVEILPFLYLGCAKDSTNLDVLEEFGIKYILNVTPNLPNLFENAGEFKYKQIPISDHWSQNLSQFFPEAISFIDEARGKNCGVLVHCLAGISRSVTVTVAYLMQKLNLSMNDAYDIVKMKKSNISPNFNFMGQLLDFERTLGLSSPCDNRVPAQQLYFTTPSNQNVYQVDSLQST

[5] = target: Voltage-gated potassium channel subunit beta-2 (Rattus norvegicus) (UniProt P62483); assay: KvBeta enzyme negative modulators, primary screen, biochemical, NADPH fluorescence (AID 622;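 active means fluorescence slope higher than the sample average by over 3 SD, cut at about -0.22 in these data, passing the limit was not always enough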;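 further: slope of raw intensity against log time taken from 70 to 1610 s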); details: recombinant KvBeta, 4-cyanobenzaldehyde reduction, at 10 µM, stronger effect = higher value
Chain of Voltage-gated potassium channel subunit beta-2 (Rattus norvegicus) (P62483 whole entry, looked up): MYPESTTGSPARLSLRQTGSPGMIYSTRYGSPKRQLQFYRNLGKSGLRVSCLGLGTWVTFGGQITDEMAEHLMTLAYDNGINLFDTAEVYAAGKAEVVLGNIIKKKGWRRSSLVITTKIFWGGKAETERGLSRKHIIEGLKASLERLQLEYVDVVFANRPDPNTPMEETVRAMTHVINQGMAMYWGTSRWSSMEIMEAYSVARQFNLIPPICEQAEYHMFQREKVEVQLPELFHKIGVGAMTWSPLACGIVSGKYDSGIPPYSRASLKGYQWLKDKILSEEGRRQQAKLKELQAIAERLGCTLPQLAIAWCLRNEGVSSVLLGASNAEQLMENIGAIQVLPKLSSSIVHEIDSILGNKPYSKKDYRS

[6] = target: Voltage-gated potassium channel subunit beta-2 (Rattus norvegicus) (UniProt P62483); assay: KvBeta positive modulators, primary screen, biochemical, NADPH fluorescence (AID 623;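 active means NADPH fluorescence slope more negative than the mean of all samples by about 3 SD, 99.7% confidence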;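 further: fluorescence intensity change per second fitted from 20 to 320 s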); details: Recombinant KvBeta, NADPH fluorescence decrease slope, 10 min; at 10 µM; stronger effect = lower value
[7] = target: Muscarinic acetylcholine receptor M4 (Homo sapiens) (UniProt P08173); assay: compounds altering M4/GIRK thallium flux, either direction, primary screen, M4 allosteric agonist project, cell-based, HEK293 M4/GIRK, BTC-AM (AID 625;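 active means fluorescence slope after compound addition differing from the mean of all tested samples at 99.7% confidence, mostly higher but some lower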;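 further: thallium influx through GIRK channels coupled to M4 in HEK293 cells with BTC-AM dye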); details: at 10 µM, actives lie on both sides
Chain of Muscarinic acetylcholine receptor M4 (Homo sapiens) (P08173 whole entry, looked up): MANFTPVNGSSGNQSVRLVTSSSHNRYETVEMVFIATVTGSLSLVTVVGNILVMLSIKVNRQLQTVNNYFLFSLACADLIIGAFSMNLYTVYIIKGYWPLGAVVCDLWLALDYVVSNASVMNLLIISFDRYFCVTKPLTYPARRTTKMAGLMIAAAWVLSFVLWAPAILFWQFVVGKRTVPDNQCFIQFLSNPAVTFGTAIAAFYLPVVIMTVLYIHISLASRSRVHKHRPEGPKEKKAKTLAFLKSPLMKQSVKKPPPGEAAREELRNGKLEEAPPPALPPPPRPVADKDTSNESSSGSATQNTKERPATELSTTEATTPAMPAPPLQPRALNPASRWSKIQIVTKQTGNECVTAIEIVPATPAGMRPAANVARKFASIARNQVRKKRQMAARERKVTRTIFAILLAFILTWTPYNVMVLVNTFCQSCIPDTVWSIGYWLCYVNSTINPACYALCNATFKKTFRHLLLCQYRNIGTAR
In short: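 Material: M4/GIRK1/GIRK2 stable HEK293 cell line. Medium: pH 7.3 thallium assay buffer. Dosing: single compound concentration, 10 µM final. Schedule: 1 h dye loading, 2 min kinetic read. Measured by: kinetic fluorescence with BTC-AM dye. Read-out: post-addition slope, 15–24 s, of baseline-normalized fluorescence. Benchmarks: carbachol and DMSO controls.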

[8] = inhibitors of larval lipid processing in zebrafish, primary screen, whole organism, PED6 fluorescence, gall bladder and intestine (AID 686;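 active means a full or partial loss of lipid-probe fluorescence in the fish gall bladder, intestine or both, judged by eye; inactive means no fluorescence loss, or compound toxic to the fish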;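 further: larvae 5 to 7 days old with five fish per well; signal comes from phospholipase A2 cleavage of quenched PED6 carried via bile; overnight exposure to compound and PED6 before scoring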); details: Zebrafish larvae PED6 lipid processing, fluorescence scoring; screened at 20 µM (by protocol)
In short: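 System: live zebrafish larvae aged 5-7 days, whole organism; measure: graded gall bladder and intestinal fluorescence inhibition per well; incubation: overnight exposure; reagent: ingested quenched lipid PED6 at 100 nM; signal: By-eye fluorescence microscopy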

[9] = inhibitors of Chlamydomonas gravitaxis, primary screen, whole organism, Chlamydomonas reinhardtii, WT vs cilia-less mutant, absorbance, 96-well (AID 463189;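 active means inhibition at or above 50% relative to wild type and mutant plate controls; inactive means inhibition below 50%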;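 further: 0% = wild type cc124 cells in DMSO and 100% = ciliumless bld1 mutant cells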); details: OD600 absorbance, 2 days, at 10 µM, stronger effect = higher value
[10] = measured here: cell density z-score
[11] = measured here: nuclear c-Myc green intensity z-score
[12] = measured here: nuclear pErk red intensity z-score, stronger effect = higher value

SMILES	cell count [1]	inhibition [1]	inhibition [2]	nuclei count [2] [%]	z-score [3, 10]	z-score [3, 11]	z-score [3, 12]	inhibition [4]	fluorescence slope [5]	NADPH fluorescence slope [6]	fluorescence slope [7]	outcome [8]	inhibition [9]
COc1ccc(CSC2=NCCN2)cc1Cl	382	-2.2% (inactive)	-95.2% (inactive)	83.1	-0.238	2.09	0.748	9.42% (inactive)	-0.459 (inactive)	-7e-05 (inactive)	0.00397 (inactive)	inactive	143% (active)
CCC(C)Nc1nc(OC)nc(N(C)C#N)n1 (configuration not stated)	675	7.6% (inactive)	-32.5% (inactive)	130	0.721	0.541	0.135	-9.53% (inactive)	-0.431 (inactive)	-5.5e-05 (inactive)	0.00571 (inactive)	inactive	3.27% (inactive)
O=C(NCc1ccccn1)c1coc(=O)c(Br)c1	542	-1% (inactive)	22.6% (inactive)	119	-0.164	0.668	-0.53	9.61% (inactive)	-0.481 (inactive)	-4e-05 (inactive)	0.00581 (inactive)	inactive	10.6% (inactive)
CCOC(=O)c1c(NC(=O)CN2CCOCC2)sc2c1CC(C)(C)OC2	525	-12.5% (inactive)	-92.8% (inactive)	146	0.295	-0.682	-0.184	3.49% (inactive)	-0.465 (inactive)	-4.6e-05 (inactive)	0.00443 (inactive)	inactive	-12.3% (inactive)
Cc1cccc(-c2nc(C#N)c(NC3CCCCC3)o2)c1	373	-5.1% (inactive)	-71.9% (inactive)	134	1.1	-0.201	-0.602	9.82% (inactive)	-0.492 (inactive)	-0.000119 (inactive)	0.00501 (inactive)	inactive	-0.036% (inactive)
CCn1nc(NC(=O)c2ccco2)c2cc3ccccc3nc21	700	-11.3% (inactive)	-20.2% (inactive)	168	-0.0808	0.362	-0.0698	-6.48% (inactive)	-0.404 (inactive)	-4.1e-05 (inactive)	0.0055 (inactive)	inactive	-8.58% (inactive)
Cc1ccc2cc(CNC(C)C)c(=O)[nH]c2c1	529	-8.4% (inactive)	12.9% (inactive)	99.8	2.86	-1.18	-1.89	37.7% (inactive)	-0.49 (inactive)	-2.7e-05 (inactive)	0.00672 (inactive)	inactive	-6.41% (inactive)
CC1(C)C2CCC1(C)C(NC(=O)CCN1CCCCC1)C2 (configuration not stated)	570	-3.7% (inactive)	-89.2% (inactive)	163	0.233	1.96	0.463	5.95% (inactive)	-0.4 (inactive)	-4.2e-05 (inactive)	0.00508 (inactive)	inactive	55.5% (active)
CC(C)CSc1nc(N2CCOCC2)c2c(c1C#N)CC(C)(C)SC2	574	-6% (inactive)	-69.8% (inactive)	145	-0.439	-0.915	-0.541	-5.81% (inactive)	-0.424 (inactive)	-8.1e-05 (inactive)	0.00667 (inactive)	inactive	25.7% (inactive)
COCCNc1ncnc2c1cnn2-c1ccc(Cl)cc1	534	-25.3% (inactive)	11.8% (inactive)	184	1.76	-0.928	-0.638	23.4% (inactive)	-0.429 (inactive)	-5.8e-05 (inactive)	0.00652 (inactive)	inactive	6.55% (inactive)
COc1cc(C2C(C(=O)c3sc(C)nc3C)=C(O)C(=O)N2CCN(C)C)cc(OC)c1OC (configuration not stated)	398	3.6% (inactive)	-36.2% (inactive)	155	0.333	0.0451	0.204	3.56% (inactive)	-0.446 (inactive)	-0.000115 (inactive)	0.00444 (inactive)	inactive	-3.66% (inactive)
C=CCn1c(N)c(C(=O)Nc2ccccc2)c2nc3ccccc3nc21	628	9.1% (inactive)	-27.4% (inactive)	121	1.06	-1.1	-0.334	9.07% (inactive)	-0.398 (inactive)	-1.8e-05 (inactive)	0.00512 (inactive)	active; no signal in intestine only	59.2% (active)
CCC(=O)Nc1ccc(-c2nnc(SCC(=O)NCC3CCCO3)n2C)cc1 (configuration not stated)	656	-4.5% (inactive)	10.4% (inactive)	160	-0.113	1.6	0.412	-2.09% (inactive)	-0.5 (inactive)	-5.7e-05 (inactive)	0.0052 (inactive)	inactive	-4.35% (inactive)
COc1cccc(C(=O)c2sc(NC(C)C)nc2N)c1	637	-11.5% (inactive)	61.3% (inactive)	158	-0.552	2.2	0.884	-3.95% (inactive)	-0.496 (inactive)	-7.1e-05 (inactive)	0.00607 (inactive)	inactive	-1.39% (inactive)
